# Measurements reported in ChEMBL document CHEMBL3621107, “Ring fusion strategy for synthesis and lead optimization of sulfur-substituted anthra[1,2-c][1,2,5]thiadiazole-6,11-dione derivatives as promising scaffold of antitumor agents” (Eur J Med Chem, 2015).
# What was measured:
# MCF7 = experiment: Cytotoxicity against human MCF7 cells assessed as cell growth at 10 uM after 48 hrs by SRB assay relative to control; format: functional; settings: MCF7, 48 h, read-out: Activity
# In short: (§1)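 First-stage NCI-60 screen by the NCI Developmental Therapeutics Program. Each compound was tested once at a single concentration of 10 μM against the 60-cell-line panel. Growth percentage was reported for each cell line.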
# K562 = experiment: Cytotoxicity against human K562 cells assessed as cell growth at 10 uM after 48 hrs by SRB assay relative to control; format: functional; settings: K562, 48 h, read-out: Activity; in short: as §1
# HOP-92 = experiment: Cytotoxicity against human HOP92 cells assessed as cell growth at 10 uM after 48 hrs by SRB assay relative to control; format: functional; settings: HOP-92, 48 h, read-out: Activity; in short: as §1
# NCI-H226 = experiment: Cytotoxicity against human NCI-H226 cells assessed as cell growth at 10 uM after 48 hrs by SRB assay relative to control; format: functional; settings: NCI-H226, 48 h, read-out: Activity
# In short: (§2)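 First-stage NCI DTP one-dose screen against the 60 human tumour cell line panel. Compounds were tested at a single 10 μM level, and results are given as growth percentage.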
# RPMI-8226 = experiment: Cytotoxicity against human RPMI8226 cells assessed as cell growth at 10 uM after 48 hrs by SRB assay relative to control; format: functional; settings: RPMI-8226, 48 h, read-out: Activity; in short: as §2
# DU-145 [1] = experiment: Cytotoxicity against human DU145 cells after 72 hrs by MTT assay; format: functional, cell-based; settings: DU-145, 72 h
# In short: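 DU-145 cells grown in RPMI-1640 with 5% heat-inactivated fetal calf serum at 37 °C, 5% CO2. About 2×10^3 cells per well were seeded and incubated for 24 h. Compounds were dissolved in DMSO freshly and diluted into medium (vehicle 0.1% DMSO), then cells were exposed for 72 h. MTT was added for 3 h at 37 °C and absorbance read at 570 nm.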
# UACC-257 = experiment: Cytotoxicity against human UACC257 cells assessed as cell growth at 10 uM after 48 hrs by SRB assay relative to control; format: functional; settings: UACC-257, 48 h, read-out: Activity
# In short: (§3)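 NCI-60 one-dose screen run by NCI DTP: each cell line exposed to a single 10 µM dose, and percentage growth recorded against untreated growth.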
# SF-539 = experiment: Cytotoxicity against human SF539 cells assessed as cell growth at 10 uM after 48 hrs by SRB assay relative to control; format: functional; settings: SF-539, 48 h, read-out: Activity; in short: as §2
# SR = experiment: Cytotoxicity against human SR cells assessed as cell growth at 10 uM after 48 hrs by SRB assay relative to control; format: functional; settings: read-out: Activity; in short: as §3
# A498 = experiment: Cytotoxicity against human A498 cells assessed as cell growth at 10 uM after 48 hrs by SRB assay relative to control; format: functional; settings: A498, 48 h, read-out: Activity; in short: as §1
# SK-OV-3 = experiment: Cytotoxicity against human SKOV3 cells assessed as cell growth at 10 uM after 48 hrs by SRB assay relative to control; format: functional; settings: SK-OV-3, 48 h, read-out: Activity; in short: as §2
# HOP-62 = experiment: Cytotoxicity against human HOP62 cells assessed as cell growth at 10 uM after 48 hrs by SRB assay relative to control; format: functional; settings: HOP-62, 48 h, read-out: Activity; in short: as §1
# OVCAR-8 = experiment: Cytotoxicity against human OVCAR8 cells assessed as cell growth at 10 uM after 48 hrs by SRB assay relative to control; format: functional; settings: OVCAR-8, 48 h, read-out: Activity; in short: as §2
# PC-3 [2] = experiment: Cytotoxicity against human PC3 cells after 48 hrs by SRB assay; format: functional, cell-based; settings: PC-3, 48 h
# In short: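 Second-stage NCI-60 panel run by the NCI Developmental Therapeutics Program, covering nine tumour subpanels. Five concentrations were tested: 0.01, 0.1, 1, 10 and 100 μM. Percentage growth at each level was plotted against log10 drug concentration. GI50, TGI and LC50 were read from these dose-response curves. Subpanel MID values were divided into the full-panel MID to give selectivity ratios.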
# U-251 = experiment: Cytotoxicity against human U251 cells assessed as cell growth at 10 uM after 48 hrs by SRB assay relative to control; format: functional; settings: U-251, 48 h, read-out: Activity; in short: as §3
# UO-31 = experiment: Cytotoxicity against human UO31 cells assessed as cell growth at 10 uM after 48 hrs by SRB assay relative to control; format: functional; settings: UO-31, 48 h, read-out: Activity; in short: as §3
# HCC 2998 = experiment: Cytotoxicity against human HCC2998 cells assessed as cell growth at 10 uM after 48 hrs by SRB assay relative to control; format: functional; settings: HCC 2998, 48 h, read-out: Activity; in short: as §1
# DU-145 [3] = experiment: Cytotoxicity against human DU145 cells assessed as cell growth at 10 uM after 48 hrs by SRB assay relative to control; format: functional; settings: DU-145, 48 h, read-out: Activity; in short: as §1
# PC-3 [4] = experiment: Cytotoxicity against human PC3 cells assessed as cell growth at 10 uM after 48 hrs by SRB assay relative to control; format: functional; settings: PC-3, 48 h, read-out: Activity; in short: as §2
# NCI-H23 = experiment: Cytotoxicity against human NCI-H23 cells assessed as cell growth at 10 uM after 48 hrs by SRB assay relative to control; format: functional; settings: NCI-H23, 48 h, read-out: Activity; in short: as §2
# SNB-19 = experiment: Cytotoxicity against human SNB19 cells assessed as cell growth at 10 uM after 48 hrs by SRB assay relative to control; format: functional; settings: SNB-19, 48 h, read-out: Activity; in short: as §3
# KM12 = experiment: Cytotoxicity against human KM12 cells assessed as cell growth at 10 uM after 48 hrs by SRB assay relative to control; format: functional; settings: KM12, 48 h, read-out: Activity; in short: as §1
# M14 = experiment: Cytotoxicity against human M14 cells assessed as cell growth at 10 uM after 48 hrs by SRB assay relative to control; format: functional; settings: M14, 48 h, read-out: Activity; in short: as §1
# SN12C = experiment: Cytotoxicity against human SN12C cells assessed as cell growth at 10 uM after 48 hrs by SRB assay relative to control; format: functional; settings: read-out: Activity; in short: as §2
# NCI-H522 = experiment: Cytotoxicity against human NCI-H522 cells assessed as cell growth at 10 uM after 48 hrs by SRB assay relative to control; format: functional; settings: NCI-H522, 48 h, read-out: Activity; in short: as §2
# SK-MEL-28 = experiment: Cytotoxicity against human SK-MEL-28 cells assessed as cell growth at 10 uM after 48 hrs by SRB assay relative to control; format: functional; settings: SK-MEL-28, 48 h, read-out: Activity; in short: as §2
# MDA-MB-435 = experiment: Cytotoxicity against human MDA-MB-435 cells assessed as cell growth at 10 uM after 48 hrs by SRB assay relative to control; format: functional; settings: MDA-MB-435, 48 h, read-out: Activity; in short: as §2
# HCT-116 = experiment: Cytotoxicity against human HCT116 cells assessed as cell growth at 10 uM after 48 hrs by SRB assay relative to control; format: functional; settings: HCT-116, 48 h, read-out: Activity; in short: as §1
# A549 = experiment: Cytotoxicity against human A549 cells assessed as cell growth at 10 uM after 48 hrs by SRB assay relative to control; format: functional; settings: A549, 48 h, read-out: Activity; in short: as §1
# BT-549 = experiment: Cytotoxicity against human BT549 cells assessed as cell growth at 10 uM after 48 hrs by SRB assay relative to control; format: functional; settings: BT-549, 48 h, read-out: Activity; in short: as §1
structure (smiles),measurement,setting,value
CSc1ccc(Sc2cc3c(c4nsnc24)C(=O)c2ccccc2C3=O)cc1,growth at 10 µM,MCF7,82.9%
same,growth at 10 µM,K562,67.5%
same,growth at 10 µM,HOP-92,4.31%
same,growth at 10 µM,NCI-H226,79.7%
same,growth at 10 µM,RPMI-8226,88.6%
same,IC50,DU-145 [1],> 15 µM
same,growth at 10 µM,UACC-257,110%
same,growth at 10 µM,SF-539,96.5%
same,growth at 10 µM,SR,96.3%
same,growth at 10 µM,A498,56%
same,growth at 10 µM,SK-OV-3,102%
same,growth at 10 µM,HOP-62,102%
same,growth at 10 µM,OVCAR-8,97.4%
same,IC50,PC-3 [2],> 15 µM
same,growth at 10 µM,U-251,104%
same,growth at 10 µM,UO-31,67.6%
same,growth at 10 µM,HCC 2998,111%
same,growth at 10 µM,DU-145 [3],101%
same,growth at 10 µM,PC-3 [4],78.4%
same,growth at 10 µM,NCI-H23,81.5%
same,growth at 10 µM,SNB-19,102%
same,growth at 10 µM,KM12,100%
same,growth at 10 µM,M14,108%
same,growth at 10 µM,SN12C,98%
same,growth at 10 µM,NCI-H522,95.4%
same,growth at 10 µM,SK-MEL-28,120%
same,growth at 10 µM,MDA-MB-435,118%
same,growth at 10 µM,HCT-116,102%
same,growth at 10 µM,A549,105%
same,growth at 10 µM,BT-549,108%
COc1cccc(Sc2cc3c(c4nsnc24)C(=O)c2ccccc2C3=O)c1,growth at 10 µM,MCF7,72.8%
same,growth at 10 µM,K562,38.5%
same,growth at 10 µM,HOP-92,101%
same,growth at 10 µM,NCI-H226,95.3%
same,growth at 10 µM,RPMI-8226,52%
same,IC50,DU-145 [1],> 15 µM
same,growth at 10 µM,UACC-257,104%
same,growth at 10 µM,SF-539,107%
same,growth at 10 µM,SR,36.1%
same,growth at 10 µM,A498,83.7%
same,growth at 10 µM,SK-OV-3,110%
same,growth at 10 µM,HOP-62,61.8%
same,growth at 10 µM,OVCAR-8,97.3%
same,IC50,PC-3 [2],> 15 µM
same,growth at 10 µM,U-251,101%
same,growth at 10 µM,UO-31,75.5%
same,growth at 10 µM,HCC 2998,105%
same,growth at 10 µM,DU-145 [3],98.9%
same,growth at 10 µM,PC-3 [4],76%
same,growth at 10 µM,NCI-H23,76.4%
same,growth at 10 µM,SNB-19,106%
same,growth at 10 µM,KM12,97.1%
same,growth at 10 µM,M14,94.2%
same,growth at 10 µM,SN12C,95.9%
same,growth at 10 µM,NCI-H522,82.4%
same,growth at 10 µM,SK-MEL-28,102%
same,growth at 10 µM,MDA-MB-435,72.5%
same,growth at 10 µM,HCT-116,85.7%
same,growth at 10 µM,A549,110%
same,growth at 10 µM,BT-549,94.9%
O=C1c2ccccc2C(=O)c2c1cc(Sc1cc(Cl)ccc1Cl)c1nsnc21,growth at 10 µM,MCF7,85.2%
same,growth at 10 µM,K562,47.8%
same,growth at 10 µM,HOP-92,65.1%
same,growth at 10 µM,NCI-H226,112%
same,growth at 10 µM,RPMI-8226,77.2%
same,IC50,DU-145 [1],> 15 µM
same,growth at 10 µM,UACC-257,119%
same,growth at 10 µM,SF-539,88.7%
same,growth at 10 µM,SR,41.1%
same,growth at 10 µM,A498,87.7%
same,growth at 10 µM,SK-OV-3,84.1%
same,growth at 10 µM,HOP-62,63.2%
same,growth at 10 µM,OVCAR-8,85.1%
same,IC50,PC-3 [2],> 15 µM
same,growth at 10 µM,U-251,63.6%
same,growth at 10 µM,UO-31,91.5%
same,growth at 10 µM,HCC 2998,109%
same,growth at 10 µM,DU-145 [3],102%
same,growth at 10 µM,PC-3 [4],80.6%
same,growth at 10 µM,NCI-H23,74.6%
same,growth at 10 µM,SNB-19,84.4%
same,growth at 10 µM,KM12,101%
same,growth at 10 µM,M14,99%
same,growth at 10 µM,SN12C,96.7%
same,growth at 10 µM,NCI-H522,91.3%
same,growth at 10 µM,SK-MEL-28,123%
same,growth at 10 µM,MDA-MB-435,106%
same,growth at 10 µM,HCT-116,81.9%
same,growth at 10 µM,A549,103%
same,growth at 10 µM,BT-549,79.7%
